Reference: ChEMBL document CHEMBL4342502, “Synthesis and Antichlamydial Activity of Molecules Based on Dysregulators of Cylindrical Proteases” (J Med Chem, 2020)
The source made the active and inactive calls. No cut-off for these calls is given here.

Experiments:
[1] = system: Neisseria meningitidis; experiment: Antimicrobial activity against Neisseria meningitidis MC58 assessed as bacterial growth inhibition measured after 18 to 20 hrs; type: functional
[2] = system: Haemophilus influenzae; experiment: Antimicrobial activity against Haemophilus influenzae H2192 assessed as bacterial growth inhibition measured after 18 to 20 hrs; type: functional
[3] = system: Chlamydia trachomatis; experiment: Anti-chlamydial activity against Chlamydia trachomatis Serovar LGV-L2 infected in Hep2 cells assessed as inhibition of chlamydial inclusion at 50 ug/ml treated at 8 hrs post infection and measured at 24 hrs post-infection by immunofluorescence assay; type: functional, organism-based
Procedure, shortened: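 HEp-2 cells infected with C. trachomatis serovar L2. Compounds at 50 μg/mL added 8 hpi; inclusion number and size assessed by immunofluorescence at 24 hpi against untreated cells. Cell morphology and viability checked by phase-contrast microscopy.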

[4] = system: Chlamydia trachomatis; experiment: (§1) Anti-chlamydial activity against Chlamydia trachomatis Serovar LGV-L2 infected in Hep2 cells assessed as reduction in chlamydial inclusion growth by measuring appearance of small and irregular inclusions at 128 ug/ml treated at 8 hrs post-infection and 24 hrs later re-infecting fresh Hep2 cells monolayer with infected cells and measured at 24 hrs post re-infection by immunofluorescence staining based microscopy analysis; type: functional, organism-based
Procedure, shortened: (§2)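 HEp-2 cells in DMEM with 10% FBS, infected with C. trachomatis L2 at MOI 1. Compounds added 8 hpi in triplicate; DMSO stocks at 50 mg/mL. At 24 hpi lysates collected in sucrose storage medium, frozen at −80 °C, and used to infect fresh HEp-2 monolayers in 10-fold dilutions. After 24 h, stained with goat anti-MOMP and Alexa488 secondary. Inclusions counted in 15 fields at 20x; IFU = mean count per field corrected for dilution.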

[5] = system: HEp-2; experiment: Toxicity in human Hep2 cells infected with Chlamydia trachomatis Serovar LGV-L2 assessed as cell morphology at 50 ug/ml treated at 8 hrs post-infection and measured at 24 hrs post-infection by phase contrast microscopy; type: cell-based
Procedure, shortened: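 HEp-2 cells grown in DMEM with 2% L-glutamine and 10% FBS at 37 °C, infected with C. trachomatis serovar L2. Compound at 50 μg/mL added 8 h post-infection, then incubated 16 h more (24 h total). Cell morphology and viability checked by phase-contrast microscopy alongside untreated infected cells.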

[6] = system: Chlamydia trachomatis; experiment: as §1, with “infectivity” for “inclusion growth”, “decrease in inclusion forming units” for “appearance of small and irregular inclusions”, “50” for “128”; type: functional, organism-based; procedure, shortened: as §2
[7] = system: Chlamydia trachomatis; experiment: Anti-Chlamydial activity against Chlamydia trachomatis Serovar LGV-L2 infected in Hep2 cells assessed as reduction in size and number of chlamydial inclusion at 50 ug/ml treated at 8 hrs post-infection and 24 hrs later re-infecting fresh Hep2 cells monolayer with infected cells and measured at 24 hrs post re-infection by immunofluorescence staining based microscopy analysis; type: functional, organism-based; procedure, shortened: as §2
[8] = system: Chlamydia trachomatis; experiment: as §1, with “3” for “128”; type: functional, organism-based; procedure, shortened: as §2

## CC(C)(C(=O)NCCSc1ccccc1Cl)S(=O)(=O)c1ccc(C(F)(F)F)cn1
[1]
  Activity: 64 µg/mL
[2]
  Activity: 32 µg/mL
[3]
  inhibition: Active

## CN[C@@H]1[C@H](O)[C@H](NC)[C@H]2O[C@@]3(O)C(=O)C[C@@H](C)O[C@H]3O[C@@H]2[C@H]1O
[4]
  inhibition: Active

## CC(C)(Sc1ccc(C(F)(F)F)cn1)C(=O)NCCCc1ccccc1
[5]
  Activity: Toxic

## CC(C)(C(=O)NCCCc1ccccc1)S(=O)(=O)c1ccc(C(F)(F)F)cn1
[1]
  Activity: 16 µg/mL
[2]
  Activity: 8 µg/mL
[6]
  inhibition: Active
[7]
  inhibition: Active

## CC1(C)S[C@@H]2[C@H](NC(=O)Cc3ccccc3)C(=O)N2[C@H]1C(=O)O
[8]
  inhibition: Active
